How the values were obtained:
[1] = Cytotoxicity against human rhabdomyosarcoma cells; type: cell-based
Summary of the method: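 RD (rhabdomyosarcoma) cells were exposed to test compounds at various concentrations for 96 h at 37 °C. Viable cells were counted by trypan blue staining. CC50 is the concentration that reduces viability to 50% of the untreated control culture. Triplicate, run at least twice.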

[2] = tested on: Enterovirus; experiment: In vitro inhibitory concentration against human enterovirus EV71-4643 strain; type: functional, organism-based, Enterovirus A71
Summary of the method: (§1)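 CPE-inhibition (neutralization) assay on RD cells seeded at 3 × 10⁵ cells/mL in DMEM/10% FBS and grown 24-30 h to about 90% confluency. Virus (100 TCID50) was mixed with graded compound concentrations and adsorbed 1 h at 37 °C. Cells were overlaid with DMEM, 5% FBS and 2% DMSO, incubated 64 h at 37 °C, then glutaraldehyde-fixed and crystal violet-stained, with A570 read-out. IC50 is 50% CPE reduction versus virus control. Triplicate, at least twice.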

[3] = tested on: Enterovirus; experiment: In vitro inhibitory concentration against human enterovirus EV71-2231 strain; type: functional, organism-based, Enterovirus A71; summary of the method: as §1
[4] = In vitro inhibitory concentration against Coxsackievirus B4; type: functional, Viruses; summary of the method: as §1
[5] = In vitro inhibitory concentration against Echovirus 6; type: functional, Viruses
[6] = tested on: Enterovirus; experiment: In vitro inhibitory concentration against human enterovirus EV71; type: functional, organism-based, Viruses; summary of the method: as §1
[7] = tested on: Enterovirus; experiment: Inhibitory concentration against human enterovirus EV68; type: functional, organism-based, Viruses
[8] = tested on: Coxsackievirus; experiment: Inhibitory concentration against Coxsackievirus A16; type: functional, organism-based, Viruses; summary of the method: as §1
[9] = tested on: Enterovirus; experiment: Inhibitory concentration against human enterovirus EV71 (4643) genotype C; type: functional, organism-based, Viruses; summary of the method: as §1
[10] = tested on: rhinovirus A2; experiment: Inhibitory concentration against Human rhinovirus 2; type: functional, organism-based, human rhinovirus type 2; conditions: Rhinovirus A; summary of the method: as §1
[11] = tested on: Enterovirus; experiment: Inhibitory concentration against human enterovirus EV71 (1743) genotype B; type: functional, organism-based, Viruses; summary of the method: as §1
[12] = Inhibitory concentration against Human rhinovirus 14; type: functional, human rhinovirus type 14; summary of the method: as §1
[13] = tested on: Coxsackievirus; experiment: Inhibitory concentration against Coxsackievirus B3; type: functional, organism-based, Viruses; summary of the method: as §1
[14] = tested on: Coxsackievirus; experiment: Inhibitory concentration against Coxsackievirus B4; type: functional, organism-based, Viruses; summary of the method: as §1
[15] = tested on: Enterovirus; experiment: Inhibitory concentration against human enterovirus EV71 (2231) genotype C; type: functional, organism-based, Viruses; summary of the method: as §1
[16] = tested on: Coxsackievirus; experiment: Inhibitory concentration against Coxsackievirus B2; type: functional, organism-based, Viruses; summary of the method: as §1
[17] = Inhibitory concentration against Echovirus 9; type: functional, Viruses; summary of the method: as §1
[18] = tested on: Coxsackievirus; experiment: Inhibitory concentration against Coxsackievirus A9; type: functional, organism-based, Viruses; summary of the method: as §1
[19] = tested on: Coxsackievirus; experiment: Inhibitory concentration against Coxsackievirus A24; type: functional, organism-based, Viruses; summary of the method: as §1
[20] = tested on: Enterovirus; experiment: Ratio of CC50 to that of IC50 against human enterovirus EV71-4643 strain; type: functional, Enterovirus A71
[21] = tested on: Enterovirus; experiment: Ratio of CC50 to that of IC50 against human enterovirus EV71-2231 strain; type: functional, Enterovirus A71
[22] = tested on: Coxsackievirus; experiment: Inhibitory concentration against Coxsackievirus B1; type: functional, organism-based, Viruses; summary of the method: as §1
[23] = tested on: Coxsackievirus; experiment: Inhibitory concentration against Coxsackievirus B5; type: functional, organism-based, Viruses; summary of the method: as §1
[24] = Inhibitory concentration against Echovirus 29; type: functional, Viruses; summary of the method: as §1
[25] = tested on: Enterovirus; experiment: Inhibitory concentration against human enterovirus EV71 (BrCr) genotype A; type: functional, organism-based, Viruses; summary of the method: as §1
[26] = tested on: Coxsackievirus; experiment: Inhibitory concentration against Coxsackievirus B6; type: functional, organism-based, Viruses; summary of the method: as §1
[27] = tested on: Coxsackievirus; experiment: Inhibitory concentration against Coxsackievirus A10; type: functional, organism-based, Viruses; summary of the method: as §1

CN(CCOc1ccc(-c2ccc(Cl)cc2)cc1)CCN1CCN(c2ccncc2)C1=O
CC50 [1]: 25000 nM
IC50 [2]: 400 nM
IC50 [3]: 1180 nM

O=C1N(Cc2cccc(COc3ccc(-c4ccc(Cl)cc4)cc3)n2)CCN1c1ccncc1
CC50 [1]: > 25000 nM
IC50 [2]: > 25000 nM
IC50 [3]: > 25000 nM

Cc1ccc(CN(CCOc2ccc(-c3ccc(Cl)cc3)cc2)CCN2CCN(c3ccncc3)C2=O)cc1
CC50 [1]: > 12500 nM
IC50 [2]: > 12500 nM
IC50 [3]: > 12500 nM

CCC(CCOc1ccc(-c2ccc(Cl)cc2)cc1)CCN1CCN(c2ccncc2)C1=O (centres undefined)
CC50 [1]: > 25000 nM
IC50 [2]: 170 nM
IC50 [3]: 600 nM

O=C1N(Cc2ccc(COc3ccc(-c4ccc(Cl)cc4)cc3)cc2)CCN1c1ccncc1
CC50 [1]: > 1250 nM
IC50 [2]: > 1250 nM
IC50 [3]: > 1250 nM

N#Cc1ccc2c(c1)CCC(c1ccc(Cl)cc1)O2 (centres undefined)
IC50 [4]: 320 nM
IC50 [5]: 480 nM
IC50 [6]: 450 nM

CC(CCOc1ccc(-c2ccc(Cl)cc2)cc1)CCN1CCN(c2ccncc2)C1=O (centres undefined)
CC50 [1]: > 25000 nM
IC50 [7]: 2680 nM
IC50 [8]: 900 nM
IC50 [2]: 9.3 nM
IC50 [9]: 9.3 nM
IC50 [3]: 38 nM
IC50 [10]: > 12500 nM
IC50 [11]: 16 nM
IC50 [12]: 7910 nM
IC50 [13]: > 12500 nM
IC50 [14]: 1240 nM
IC50 [15]: 38 nM
IC50 [16]: > 12500 nM
IC50 [17]: 2630 nM
IC50 [18]: 33 nM
IC50 [19]: 250 nM
Selectivity index [20]: >2688
Selectivity index [21]: >657
IC50 [22]: 2890 nM
IC50 [23]: 1320 nM
IC50 [24]: 40 nM
IC50 [25]: 69 nM
IC50 [26]: > 12500 nM
IC50 [27]: 1710 nM

O=C1N(Cc2ccccc2COc2ccc(-c3ccc(Cl)cc3)cc2)CCN1c1ccncc1
CC50 [1]: > 1250 nM
IC50 [2]: > 1250 nM
IC50 [3]: > 1250 nM

CC(CCCN1CCN(c2ccncc2)C1=O)COc1ccc(-c2ccc(Cl)cc2)cc1 (centres undefined)
CC50 [1]: > 25000 nM
IC50 [2]: 15 nM
IC50 [3]: 57 nM

O=C1N(CCOCCOc2ccc(-c3ccc(Cl)cc3)cc2)CCN1c1ccncc1
CC50 [1]: 25000 nM
IC50 [2]: 830 nM
IC50 [3]: 7300 nM

O=C1N(CCC(CCOc2ccc(-c3ccc(Cl)cc3)cc2)c2ccccc2)CCN1c1ccncc1 (centres undefined)
CC50 [1]: > 25000 nM
IC50 [2]: > 25000 nM
IC50 [3]: > 25000 nM

CC(CCCCOc1ccc(-c2ccc(Cl)cc2)cc1)N1CCN(c2ccncc2)C1=O (centres undefined)
CC50 [1]: 12500 nM
IC50 [2]: 36 nM
IC50 [3]: 230 nM

O=C1N(CCN(CCOc2ccc(-c3ccc(Cl)cc3)cc2)Cc2ccccc2)CCN1c1ccncc1
CC50 [1]: > 5000 nM
IC50 [2]: > 5000 nM
IC50 [3]: > 5000 nM

Cc1cc(COc2ccc(-c3ccc(Cl)cc3)cc2)cc(CN2CCN(c3ccncc3)C2=O)c1
CC50 [1]: > 25000 nM
IC50 [2]: 22900 nM
IC50 [3]: > 25000 nM

Cc1nc(-c2ccc(OCCC(C)CCN3CCN(c4ccncc4)C3=O)cc2)no1 (centres undefined)
CC50 [1]: > 6250 nM
IC50 [2]: 0.9 nM
IC50 [3]: 10 nM
Selectivity index [20]: >6944
Selectivity index [21]: >625

O=C1N(Cc2cccc(COc3ccc(-c4ccc(Cl)cc4)cc3)c2)CCN1c1ccncc1
CC50 [1]: > 6250 nM
IC50 [2]: 160 nM
IC50 [3]: 1170 nM

O=C1N(CCC2(CCOc3ccc(-c4ccc(Cl)cc4)cc3)CCCCC2)CCN1c1ccncc1
CC50 [1]: > 25000 nM
IC50 [2]: > 25000 nM
IC50 [3]: > 25000 nM

— ChEMBL document CHEMBL1139509, “Design, synthesis, and antipicornavirus activity of 1-[5-(4-arylphenoxy)alkyl]-3-pyridin-4-ylimidazolidin-2-one derivatives” (J Med Chem, 2005)
